This is an account of results in PMC11303814 (Nature Communications, 2024).

Test [1] concerns the target human P2X3. To be noted: cited from earlier work.
Test [2] concerns the target T1, biotinylated rP2X7 (Rattus norvegicus, UniProt Q64663).
T1 sequence (Q64663 1-595): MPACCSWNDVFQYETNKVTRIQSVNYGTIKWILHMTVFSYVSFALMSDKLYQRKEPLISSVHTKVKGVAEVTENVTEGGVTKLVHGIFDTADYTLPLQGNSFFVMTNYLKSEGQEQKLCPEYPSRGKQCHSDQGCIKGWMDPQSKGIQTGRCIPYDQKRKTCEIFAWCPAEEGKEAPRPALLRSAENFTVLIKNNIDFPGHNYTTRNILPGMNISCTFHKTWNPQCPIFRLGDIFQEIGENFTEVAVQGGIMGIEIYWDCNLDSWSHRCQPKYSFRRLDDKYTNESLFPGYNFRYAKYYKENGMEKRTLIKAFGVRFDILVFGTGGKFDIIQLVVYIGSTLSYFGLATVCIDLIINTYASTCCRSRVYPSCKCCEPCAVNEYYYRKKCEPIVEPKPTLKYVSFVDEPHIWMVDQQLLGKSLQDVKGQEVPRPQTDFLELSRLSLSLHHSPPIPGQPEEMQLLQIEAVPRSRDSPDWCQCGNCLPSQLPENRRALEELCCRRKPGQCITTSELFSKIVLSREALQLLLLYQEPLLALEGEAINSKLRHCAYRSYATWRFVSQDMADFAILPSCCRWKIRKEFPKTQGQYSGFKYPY
The test is described as follows: Bio-layer interferometry. The format is binding. To be noted: for rate constant for association (ka) / rate constant for dissociation (kd): 30 °C, PBS pH 7.4, 0.5 mM DDM, 1:1 Langmuir global fit, mean ± SD of three. Summed up: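 Full-length rat P2X7 expressed in HEK293 GnTI cells by BacMam, purified in DDM/CHS (TALON, SEC), then biotinylated with NHS-PEG12-biotin at pH 8.0, 23 °C, 60 min. Loaded at 50 µg/ml onto streptavidin tips, blocked with biocytin. Threefold agonist dilutions (ATP 30–0.12 µM; BzATP 3.3–0.014 µM): 90 s association, 300 s (ATP) or 800 s (BzATP) dissociation. Double reference subtraction used biocytin sensors and zero analyte. KD = kd/ka.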
A general note: BLI is a label-free optical method that tracks binding on a fibre tip over time.

The target in test [3] is T2, rP2X7-Q143A/I214A (Rattus norvegicus, UniProt Q64663, I214A/Q143A).
T2 sequence (Q64663 1-595 Q143A/I214A): T1 sequence (Q64663 1-595) with Q143A, I214A
The test can be described thus: TEVC dose response. It counts as cell-based. To be noted: read-out: EC50 (apparent affinity), mean ± SD, triplicate. Summed up:
(§1)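 TEVC was run on Xenopus oocytes ~20 h after injection of wild-type or mutant rP2X7 mRNA, in pH 7.4 HEPES buffer with 0.1 mM flufenamic acid. Receptors were facilitated at 100 µM before recording. Dilution series: ATP 1.5 mM–2 µM (7 points), BzATP 300–0.14 µM (8 points). Responses were normalized to the largest concentration, fitted by nonlinear regression for EC50, and averaged across triplicates (mean ± SD).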

In test [4] the target is T3, rP2X7 K127A (Rattus norvegicus, UniProt Q64663, K127A).
T3 sequence (Q64663 1-595 K127A): T1 sequence (Q64663 1-595) with K127A
The test can be described thus: TEVC deactivation time. It counts as cell-based. Conditions: after 100 μM ATP or 10 μM BzATP. The method, boiled down:
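Xenopus oocytes injected with 50 nL of 10 ng/µL mutant rP2X7 mRNA, expressed ~20 h, clamped in pH 7.4 HEPES buffer with 0.1 mM flufenamic acid and EDTA. Currents were evoked by 100 µM ATP or 10 µM BzATP. τ is the time for current to return to 63% of baseline after agonist removal, from a one- or two-phase decay fit. Done in triplicate over first to third applications per oocyte; mean ± SD.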

Test [5] concerns the target zebra fish P2X4. To be noted: cited from earlier work.
In test [6] the target is T4, full-length wild-type rP2X7 (Rattus norvegicus, UniProt Q64663).
T4 sequence (Q64663 1-595): T1 sequence (Q64663 1-595)
The test is described as follows: TEVC dose response. It counts as cell-based. Conditions: WT rP2X7, TEVC. Summed up: as §1

Numbering of substitutions follows the chain as printed.

As a reminder, the Kd is the constant that tells how readily two partners part at equilibrium. The term EC50 denotes the concentration giving half of the maximal effect. For `Nc1ncnc2c1ncn2[C@@H]1O[C@H](COP(=O)(O)OP(=O)(O)OP(=O)(O)O)[C@@H](O)[C@H]1O` [ATP], the Kd in test [1] was 2.8 ± 0.1 nM. Also, in test [2] (BLI), the “rate constant for association (ka)” value was 9.4 ± 2.4 x10^4 M^−1s^−1 and the “rate constant for dissociation (kd)” value is 5.1 ± 2.5 x10^−2 s^−1. Also, the “affinity for rP2X7 lower than that of human P2X3” value in test [2] (KD rP2X7 vs human P2X3) is “approximately 190 fold”. Further, the “affinity for rP2X7 lower than that of zebra fish P2X4” value in test [2] (KD rP2X7 vs zebra fish P2X4) was ~46 fold. The EC50 in test [3] stood at 290 ± 20 µM. Also, the “deactivation lifetime τ” value in test [4] is 2.3 ± 0.7 s. Also, the Kd in test [5] is 11.6 ± 1.7 nM.
BzATP: the “higher apparent affinity than ATP (EC50 ratio)” value in test [6] is ~ 28 fold. Also, in test [2] (BLI), the “rate constant for association (ka)” value was 3.7 ± 1.0 x10^5 M^−1s^−1 and the “rate constant for dissociation (kd)” value is given as 2.6 ± 1.0 x10^−3 s^−1. Besides, the “higher binding affinity (KD) than ATP” value in test [2] (BLI, rP2X7) is reported as ~ 70 fold. Moreover, in test [3], the concentration for a half-maximal effect (EC50) came out at 49 ± 4 µM. In test [4], the “deactivation lifetime τ” value was determined as 21 ± 6.2 s.
